Laboratory results as given in ChEMBL document CHEMBL2069223, “Near-infrared fluorescent divalent RGD ligand for integrin αvβ₃-targeted optical imaging” (Bioorg Med Chem Lett, 2012).
The source made the active and inactive calls. No cut-off for these calls is given here.

Key:
[1] = molecular target: T1, Integrin alpha-V/beta-3 (Homo sapiens, UniProt P05106+P06756); test: Binding affinity to integrin alphavbeta3 in human A549 cells assessed as cellular uptake in mitochondria measured by co-localization with mitotracker orange CM-TMRos after 16 hrs by two-dimensional confocal image analysis; format: cell-based
In short: (§1)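 A549 cells incubated with probe for 16 h. Confocal imaging with excitation at 488, 633 and 755 nm, scanning a field at 2 µs per pixel. Images overlay a nuclear stain, a mitochondrial stain and cypate fluorescence, and subcellular localization is judged from this co-localization.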

[2] = molecular target: T1, Integrin alpha-V/beta-3; test: Binding affinity to integrin alphavbeta3 in human A549 cells assessed as cellular uptake after 6 hrs by NIR Fluorescence microscopy analysis; format: cell-based
In short: (§2)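 Integrin αvβ3-positive A549 cells were incubated with the NIR fluorescent probes. Cellular binding and uptake were then imaged by NIR fluorescence microscopy at separate incubation time points.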

[3] = molecular target: T1, Integrin alpha-V/beta-3; test: Binding affinity to integrin alphavbeta3 in human A549 cells assessed as cellular uptake after 1 hr by NIR Fluorescence microscopy analysis; format: cell-based; in short: as §2
[4] = system: Kidney; test: Biodistribution in kidney of nude mouse xenografted with human A549 cells expressing integrin alphavbeta3 at 60 uM, iv after 4 hrs by NIR Fluorescence image analysis; format: ADME, organism-based; settings: in vivo
In short: (§3)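 Nude mice bearing A549 xenografts (5–7 mm diameter) received 100 µL of 60 µM probe by tail-vein injection. Noninvasive whole-body NIR fluorescence imaging (excitation 780 nm, emission 830 nm) was done at 1, 4 and 24 h post-injection, and tissue fluorescence intensity was measured from the images.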

[5] = molecular target: T1, Integrin alpha-V/beta-3; test: Binding affinity to integrin alphavbeta3 in human A549 cells assessed as cellular uptake in nucleus measured by co-localization with DRAQ5 after 16 hrs by two-dimensional confocal image analysis; format: cell-based; in short: as §1
[6] = molecular target: T1, Integrin alpha-V/beta-3; test: Displacement of [125I]-c(RGDyK) from human integrin alphavbeta3 after 16 hrs by scintillation counting; format: protein-complex assay
[7] = system: Liver; test: Biodistribution in liver of nude mouse xenografted with human A549 cells expressing integrin alphavbeta3 at 60 uM, iv after 4 hrs by NIR Fluorescence image analysis; format: ADME, organism-based; settings: in vivo; in short: as §3
[8] = system: Heart; test: Biodistribution in heart of nude mouse xenografted with human A549 cells expressing integrin alphavbeta3 at 60 uM, iv after 24 hrs by NIR Fluorescence image analysis; format: ADME, organism-based; settings: in vivo
In short: (§4)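 Nude mice bearing A549 xenografts (5–7 mm diameter) received 100 µL of 60 µM probe by tail-vein injection. Animals were euthanized at 24 h post-injection. Excised organs were imaged ex vivo for NIR fluorescence (excitation 780 nm, emission 830 nm), and organ fluorescence intensity was measured.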

[9] = system: Kidney; test: Biodistribution in kidney of nude mouse xenografted with human A549 cells expressing integrin alphavbeta3 at 60 uM, iv after 24 hrs by NIR Fluorescence image analysis; format: ADME, organism-based; settings: in vivo; in short: as §4
[10] = system: Muscle tissue; test: Biodistribution in muscle of nude mouse xenografted with human A549 cells expressing integrin alphavbeta3 at 60 uM, iv after 24 hrs by NIR Fluorescence image analysis; format: ADME, organism-based; settings: in vivo; in short: as §4
[11] = system: Spleen; test: Biodistribution in spleen of nude mouse xenografted with human A549 cells expressing integrin alphavbeta3 at 60 uM, iv after 24 hrs by NIR Fluorescence image analysis; format: ADME, organism-based; settings: in vivo; in short: as §4
[12] = system: Mus musculus; test: Biodistribution in tumor of nude mouse xenografted with human A549 cells expressing integrin alphavbeta3 at 60 uM, iv after 4 hrs by NIR Fluorescence image analysis; format: ADME, organism-based, Neoplasm; settings: in vivo; in short: as §3
[13] = system: Liver; test: Biodistribution in liver of nude mouse xenografted with human A549 cells expressing integrin alphavbeta3 at 60 uM, iv after 24 hrs by NIR Fluorescence image analysis; format: ADME, organism-based; settings: in vivo; in short: as §4
[14] = system: Zone of skin; test: Biodistribution in skin of nude mouse xenografted with human A549 cells expressing integrin alphavbeta3 at 60 uM, iv after 24 hrs by NIR Fluorescence image analysis; format: ADME, organism-based; settings: in vivo; in short: as §4
[15] = system: Mus musculus; test: Biodistribution in adrenal of nude mouse xenografted with human A549 cells expressing integrin alphavbeta3 at 60 uM, iv after 24 hrs by NIR Fluorescence image analysis; format: ADME, organism-based, Adrenal tissue; settings: in vivo; in short: as §4
[16] = system: Brain; test: Biodistribution in brain of nude mouse xenografted with human A549 cells expressing integrin alphavbeta3 at 60 uM, iv after 24 hrs by NIR Fluorescence image analysis; format: ADME, organism-based; settings: in vivo; in short: as §4
[17] = system: Pancreas; test: Biodistribution in pancreas of nude mouse xenografted with human A549 cells expressing integrin alphavbeta3 at 60 uM, iv after 24 hrs by NIR Fluorescence image analysis; format: ADME, organism-based; settings: in vivo; in short: as §4
[18] = system: Mus musculus; test: Biodistribution in tumor of nude mouse xenografted with human A549 cells expressing integrin alphavbeta3 at 60 uM, iv after 24 hrs by NIR Fluorescence image analysis; format: ADME, organism-based, Neoplasm; settings: in vivo; in short: as §4
[19] = system: Blood; test: Biodistribution in blood of nude mouse xenografted with human A549 cells expressing integrin alphavbeta3 at 60 uM, iv after 24 hrs by NIR Fluorescence image analysis; format: ADME, organism-based; settings: in vivo; in short: as §4

Row | Activity [2] | Activity [3] | SMILES | Activity [1] | Drug uptake [4] | Activity [5] | IC50 [6] | Ki [6] | Drug uptake [7] | Drug uptake [8] | Drug uptake [9] | Drug uptake [10] | Drug uptake [11] | Drug uptake [12] | Drug uptake [13] | Drug uptake [14] | Drug uptake [15] | Drug uptake [16] | Drug uptake [17] | Drug uptake [18] | Drug uptake [19]
1 | Active | Active | CC1(C)C(/C=C/C=C/C=C/C=C2/N(CCC(=O)NCCCC[C@@H]3NC(=O)[C@@H](Cc4ccccc4)NC(=O)[C@H](CC(=O)O)NC(=O)CNC(=O)[C@H](CCCNC(=N)N)NC3=O)c3ccc4ccccc4c3C2(C)C)=[N+](CCC(=O)O)c2ccc3ccccc3c21.[Br-] | Active | Active | Active | […] | […] | Active |  |  |  |  |  |  |  |  |  |  |  | 
2 | Active | Active | CC1(C)C(/C=C/C=C/C=C/C=C2/N(CCC(=O)O)c3ccc4ccccc4c3C2(C)C)=[N+](CCC(=O)O)c2ccc3ccccc3c21 |  |  |  |  |  |  |  |  |  |  |  |  |  |  |  |  |  | 

Row | SMILES | Activity [2] | Activity [3] | Activity [1] | Drug uptake [4] | Activity [5] | IC50 [6] | Ki [6] | Drug uptake [7] | Drug uptake [8] | Drug uptake [9] | Drug uptake [10] | Drug uptake [11] | Drug uptake [12] | Drug uptake [13] | Drug uptake [14] | Drug uptake [15] | Drug uptake [16] | Drug uptake [17] | Drug uptake [18] | Drug uptake [19]
3 | CC1(C)C(/C=C/C=C/C=C/C=C2/N(CCC(=O)NCCCC[C@@H]3NC(=O)[C@@H](Cc4ccccc4)NC(=O)[C@H](CC(=O)O)NC(=O)CNC(=O)[C@H](CCCNC(=N)N)NC3=O)c3ccc4ccccc4c3C2(C)C)=[N+](CCC(=O)NCCCC[C@@H]2NC(=O)[C@@H](Cc3ccccc3)NC(=O)[C@H](CC(=O)O)NC(=O)CNC(=O)[C@H](CCCNC(=N)N)NC2=O)c2ccc3ccccc3c21.[Br-] | Active | Active | Active | Active | Active | 281 pM | 43 pM | Active | Active | Active | Active | Active | Active | Active | Active | Active | Active | Active | Active | Active
